# Measurements reported in ChEMBL document CHEMBL1122187, “Synthesis and antiviral activity of certain carbamoylpyrrolopyrimidine and pyrazolopyrimidine nucleosides” (1982).
# What was measured:
# [1] = test system: HEp-2; assay: In vitro antiviral activity against herpes simplex type 1 (HSV-1) virus was determined in human laryngeal epithelioma (HEp-2,H)expressed as virus rating. Toxic level(100 ug/mL); assay type: functional
# Outline: (§1)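 Cell monolayers (18 h) infected with 320 TCID50 of virus. Compound was added within 15–30 min at half-log dilutions from 1000 to 1 μg/mL. After 72 h at 37 °C in 5% CO2, CPE was scored 0–4 by microscopy. VR = sum of (virus control − treated) scores, halved at partially toxic levels, divided by 10 × test cups per drug level.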
# [2] = test system: HEp-2; assay: In vitro antiviral activity against vaccinia(VV) virus was determined in human laryngeal epithelioma (HEp-2,H)expressed as virus rating. Toxic level(100 ug/mL); assay type: functional; outline: as §1
# [3] = test system: Vero; assay: In vitro antiviral activity against vaccinia(VV) virus was determined in african green monkey kidney (vero,V) expressed as virus rating. Toxic level(>1000 ug/mL); assay type: functional, Chlorocebus sabaeus; outline: as §1
# [4] = test system: Vero; assay: In vitro antiviral activity against herpes simplex type 1 (HSV-1) virus was determined in african green monkey kidney (vero,V) expressed as virus rating. Toxic level(>1000 ug/mL); assay type: functional, Chlorocebus sabaeus; outline: as §1
# [5] = test system: Vero; assay: In vitro antiviral activity against parainfluenza type 3(para 3) virus was determined in african green monkey kidney (vero,V) expressed as virus rating. Toxic level(>1000 ug/mL); assay type: functional, Chlorocebus sabaeus; outline: as §1
# [6] = test system: HEp-2; assay: In vitro antiviral activity against parainfluenza type 3 (para3) virus was determined in human laryngeal epithelioma (HEp-2,H)expressed as virus rating. Toxic level(100 ug/mL); assay type: functional; outline: as §1
# [7] = test system: Vero; assay: Percentage plaque reduction was determined against rift valley fever(RVF) virus in african green monkey kidney (vero,V) at a conc of 100-250 ug/mL; assay type: functional, Chlorocebus sabaeus
# [8] = test system: Vero; assay: Percentage plaque reduction was determined against rift valley fever(RVF) virus in african green monkey kidney (vero,V) at a conc of 25-100 ug/mL; assay type: functional, Chlorocebus sabaeus
# [9] = test system: Vero; assay: Percentage plaque reduction was determined against Sandfly fever (SF) virus in african green monkey kidney (vero,V) at a conc of 100-250 ug/mL; assay type: functional, Chlorocebus sabaeus
# [10] = test system: Vero; assay: Percentage plaque reduction was determined against Sandfly fever (SF) virus in african green monkey kidney (vero,V) at a conc of 25-100 ug/mL; assay type: functional, Chlorocebus sabaeus
# [11] = test system: Vero; assay: Percentage plaque reduction was determined against yellow fever(YF) virus in african green monkey kidney (vero,V); 61-90; assay type: functional, Chlorocebus sabaeus
# [12] = test system: Vero; assay: In vitro antiviral activity against herpes simplex type 1 (HSV-1) virus was determined in african green monkey kidney (vero,V) expressed as virus rating.; assay type: functional, Chlorocebus sabaeus; outline: as §1
# [13] = test system: Vero; assay: Percentage plaque reduction was determined against rift valley fever(RVF) virus in african green monkey kidney (vero,V) at a conc of 250-500 ug/mL; assay type: functional, Chlorocebus sabaeus
# [14] = test system: Vero; assay: Percentage plaque reduction was determined against Sandfly fever (SF) virus in african green monkey kidney (vero,V) at a conc of 250-500 ug/mL; assay type: functional, Chlorocebus sabaeus
# [15] = test system: Vero; assay: Percentage plaque reduction was determined against Sandfly fever (SF) virus in african green monkey kidney (vero,V) at a conc of <25 ug/mL; assay type: functional, Chlorocebus sabaeus
# [16] = test system: Vero; assay: Percentage plaque reduction was determined against pichinde(PICH) virus in african green monkey kidney (vero,V); assay type: functional, Chlorocebus sabaeus
# Outline: (§2)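 Infected Vero 24-well monolayers: virus adsorbed 1 h at 37 °C, then overlaid with agar holding dilutions of compound and incubated again at 37 °C with CO₂. Plaques were stained with crystal violet and counted. Inhibition was scored as % plaque reduction bands (10-30%, 31-60%, 61-90%), each tied to a drug concentration range.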
# [17] = test system: Vero; assay: Percentage plaque reduction was determined against rift valley fever(RVF) virus in african green monkey kidney (vero,V) at a conc of <25 ug/mL; assay type: functional, Chlorocebus sabaeus
# [18] = test system: Vero; assay: Percentage plaque reduction was determined against venezuelan equine encephalitis (VEE) virus in african green monkey kidney (vero,V) at a conc of <25 ug/mL; assay type: functional, Chlorocebus sabaeus
# [19] = test system: Vero; assay: In vitro antiviral activity against parainfluenza type 3(para 3) virus was determined in african green monkey kidney (vero,V) expressed as virus rating.; assay type: functional, Chlorocebus sabaeus; outline: as §1
# [20] = test system: Vero; assay: In vitro antiviral activity against vaccinia(VV) virus was determined in african green monkey kidney (vero,V) expressed as virus rating.; assay type: functional, Chlorocebus sabaeus; outline: as §1
# [21] = test system: Vero; assay: Percentage plaque reduction was determined against venezuelan equine encephalitis (VEE) virus in african green monkey kidney (vero,V) at a conc of 100-250 ug/mL; assay type: functional, Chlorocebus sabaeus
# [22] = test system: Vero; assay: Percentage plaque reduction was determined against venezuelan equine encephalitis (VEE) virus in african green monkey kidney (vero,V) at a conc of 25-100 ug/mL; assay type: functional, Chlorocebus sabaeus
# [23] = test system: Vero; assay: Percentage plaque reduction was determined against venezuelan equine encephalitis (VEE) virus in african green monkey kidney (vero,V) at a conc of 250-500 ug/mL; assay type: functional, Chlorocebus sabaeus
# [24] = test system: Vero; assay: Percentage plaque reduction was determined against rift valley fever(RVF) virus in african green monkey kidney (vero,V) at a conc of 100-250 ug/mL. Toxic level(10 ug/mL); assay type: functional, Chlorocebus sabaeus
# [25] = test system: Vero; assay: Percentage plaque reduction was determined against rift valley fever(RVF) virus in african green monkey kidney (vero,V) at a conc of 25-100 ug/mL. Toxic level(10 ug/mL); assay type: functional, Chlorocebus sabaeus
# [26] = test system: Vero; assay: Percentage plaque reduction was determined against rift valley fever(RVF) virus in african green monkey kidney (vero,V) at a conc of 250-500 ug/mL. Toxic level(10 ug/mL); assay type: functional, Chlorocebus sabaeus
# [27] = test system: Vero; assay: Percentage plaque reduction was determined against rift valley fever(RVF) virus in african green monkey kidney (vero,V) at a conc of <25 ug/mL. Toxic level(10 ug/mL); assay type: functional, Chlorocebus sabaeus
# [28] = test system: Vero; assay: Percentage plaque reduction was determined against venezuelan equine encephalitis (VEE) virus in african green monkey kidney (vero,V) at a conc of 100-250 ug/mL. Toxic level(10 ug/mL); assay type: functional, Chlorocebus sabaeus
# [29] = test system: Vero; assay: Percentage plaque reduction was determined against venezuelan equine encephalitis (VEE) virus in african green monkey kidney (vero,V) at a conc of 25-100 ug/mL. Toxic level(10 ug/mL); assay type: functional, Chlorocebus sabaeus
# [30] = test system: Vero; assay: Percentage plaque reduction was determined against Sandfly fever (SF) virus in african green monkey kidney (vero,V) at a conc of 100-250 ug/mL. Toxic level(10 ug/mL); assay type: functional, Chlorocebus sabaeus
# [31] = test system: Vero; assay: Percentage plaque reduction was determined against Sandfly fever (SF) virus in african green monkey kidney (vero,V) at a conc of 25-100 ug/mL. Toxic level(10 ug/mL); assay type: functional, Chlorocebus sabaeus
# [32] = test system: Vero; assay: Percentage plaque reduction was determined against Sandfly fever (SF) virus in african green monkey kidney (vero,V) at a conc of 250-500 ug/mL. Toxic level(10 ug/mL); assay type: functional, Chlorocebus sabaeus
# [33] = test system: Vero; assay: Percentage plaque reduction was determined against Sandfly fever (SF) virus in african green monkey kidney (vero,V) at a conc of <25 ug/mL. Toxic level(10 ug/mL); assay type: functional, Chlorocebus sabaeus; outline: as §2
# [34] = test system: Vero; assay: Percentage plaque reduction was determined against pichinde(PICH) virus in african green monkey kidney (vero,V).Toxic level(10 ug/mL); assay type: functional, Chlorocebus sabaeus; outline: as §2
# [35] = test system: Vero; assay: In vitro antiviral activity against herpes simplex type 1 (HSV-1) virus was determined in african green monkey kidney (vero,V) expressed as virus rating. Toxic level(10 ug/mL); assay type: functional, Chlorocebus sabaeus; outline: as §1
# [36] = test system: Vero; assay: Percentage plaque reduction was determined against venezuelan equine encephalitis (VEE) virus in african green monkey kidney (vero,V) at a conc of 250-500 ug/mL. Toxic level(10 ug/mL); assay type: functional, Chlorocebus sabaeus
# [37] = test system: Vero; assay: Percentage plaque reduction was determined against yellow fever (YF) virus in african green monkey kidney (vero,V).Toxic level(10 ug/mL); assay type: functional, Chlorocebus sabaeus
# [38] = test system: HEp-2; assay: In vitro antiviral activity against parainfluenza type 3(para 3) virus was determined in human laryngeal epithelioma (HEp-2,H)expressed as virus rating. Toxic level(100 ug/mL); assay type: functional; outline: as §1
# [39] = test system: Vero; assay: In vitro antiviral activity against vaccinia(VV) virus was determined in african green monkey kidney (vero,V) expressed as virus rating. Toxic level(100 ug/mL); assay type: functional, Chlorocebus sabaeus; outline: as §1
# [40] = test system: Vero; assay: In vitro antiviral activity against parainfluenza type 3(para 3) virus was determined in african green monkey kidney (vero,V) expressed as virus rating. Toxic level(100 ug/mL); assay type: functional, Chlorocebus sabaeus; outline: as §1
# [41] = test system: Vero; assay: In vitro antiviral activity against herpes simplex type 1 (HSV-1) virus was determined in african green monkey kidney (vero,V) expressed as virus rating. Toxic level(100 ug/mL); assay type: functional, Chlorocebus sabaeus; outline: as §1
compound,measurement,setting,value
CSc1ncnc2c1ccn2[C@@H]1O[C@H](CO)[C@@H](O)[C@H]1O,Virus rating,[1],1.3
same,Virus rating,[2],1.4
same,Virus rating,[3],1
same,Virus rating,[4],0.5
same,Virus rating,[5],0.9
same,Virus rating,[6],1.5
CSc1ncnc2c([C@@H]3O[C@H](COC(C)=O)[C@@H](OC(C)=O)[C@H]3OC(C)=O)n[nH]c12,Plaque reduction,[7],0%
same,Plaque reduction,[8],0%
same,Plaque reduction,[9],0%
same,Plaque reduction,[10],0%
same,Plaque reduction,[11],61%
same,Virus rating,[12],0.6
same,Plaque reduction,[13],0%
same,Plaque reduction,[14],0%
same,Plaque reduction,[15],0%
same,Plaque reduction,[16],0%
same,Plaque reduction,[17],0%
same,Plaque reduction,[18],0%
same,Virus rating,[19],1
same,Virus rating,[20],1.2
same,Plaque reduction,[21],0%
same,Plaque reduction,[22],0%
same,Plaque reduction,[23],0%
O=C1N=CN=C2C([C@@H]3O[C@H](CO)[C@@H](O)[C@H]3O)=NNC12 (some centres undefined),Plaque reduction,[24],0%
same,Plaque reduction,[25],0%
same,Plaque reduction,[26],0%
same,Plaque reduction,[27],0%
same,Plaque reduction,[28],0%
same,Plaque reduction,[29],0%
same,Plaque reduction,[30],0%
same,Plaque reduction,[31],0%
same,Plaque reduction,[32],0%
same,Plaque reduction,[33],0%
same,Plaque reduction,[34],>90%
same,Virus rating,[35],0.1
same,Plaque reduction,[36],0%
same,Plaque reduction,[18],0%
same,Plaque reduction,[37],0%
NC(=O)c1ncnc2c([C@@H]3O[C@H](CO)[C@@H](O)[C@H]3O)n[nH]c12,Virus rating,[1],0
same,Virus rating,[38],0.4
same,Virus rating,[2],0.8
same,Virus rating,[39],0.6
same,Virus rating,[40],0
same,Virus rating,[41],0
